The subject of data set [1] is Staphylococcus aureus. Nature of the data set: Bacteriostatic activity against Staphylococcus aureus E19977 assessed as log reduction in cfu at 0.5 mg/liter upto 8 hrs by time-kill study. Format: functional, organism-based.
In data set [2] the test system is Staphylococcus aureus. Nature of the data set: Bactericidal activity against Staphylococcus aureus E19977 assessed as log reduction in cfu at 9 mg/liter after 24 hrs by time-kill study. Format: functional, organism-based. Put shortly:
(§1)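 In vitro kinetic model simulating antibiotic elimination without inoculum change. Exponential-phase E19977 was added at a final 10^6.3 CFU/ml. Starting drug concentration matched the human free peak, with the human half-life simulated. Samples were plated on 5% blood agar at 0, 2, 4, 6, 8, 12 and 24 h, with growth controls in each run. Results are shown as mean and range, n = 2.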

In data set [3] the test system is Staphylococcus aureus. Nature of the data set: Bactericidal activity against Staphylococcus aureus E19977 assessed as log reduction in cfu at 2 mg/liter after 24 hrs by time-kill study. Format: functional, organism-based. Put shortly: as §1
For data set [4], the system named is Staphylococcus aureus. Briefly: Bactericidal activity against Staphylococcus aureus E19977 assessed as log reduction in cfu at 1.5 mg/liter after 24 hrs by time-kill study. Format: functional, organism-based. Put shortly:
as §1

In data set [5] the test system is Staphylococcus aureus. Briefly: Bactericidal activity against Staphylococcus aureus E19977 assessed as log reduction in cfu at 20 mg/liter after 24 hrs by time-kill study. Format: functional, organism-based. The essentials:
as §1

Data set [6] deals with Staphylococcus aureus. Nature of the data set: Bactericidal activity against Staphylococcus aureus E19977 assessed as log reduction in cfu at 0.5 mg/liter after 24 hrs by time-kill study. Format: functional, organism-based. The essentials: as §1
Data set [7] relates to Staphylococcus aureus. Nature of the data set: Antibacterial activity against Staphylococcus aureus E19977 infected in NMRI mouse assessed as log reduction in bacterial cfu in peritoneum at 1 mg/kg, sc administered 2 hrs after infection measured after 4 hrs. Format: functional, organism-based. The arrangement: dose 1 mg/kg. The essentials:
(§2)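 Female NMRI mice (25–30 g) were infected i.p. with 0.5 ml of 10^7.7 CFU/ml in 5% mucin. […] Pooled washes were split into total, extracellular and intracellular fractions by 300 × g spin, lysostaphin, HBSS washes and water lysis. Counts were compared with untreated mice.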

In data set [8] the test system is Staphylococcus aureus. Briefly: Antibacterial activity against Staphylococcus aureus E19977 infected in NMRI mouse assessed as log reduction in intracellular bacterial cfu in peritoneum at 1 mg/kg, sc administered 2 hrs after infection measured after 4 hrs. The arrangement: dose 1 mg/kg. Format: functional, organism-based. Put shortly: as §2
For data set [9], the system named is Staphylococcus aureus. Briefly: Antibacterial activity against Staphylococcus aureus E19977 infected in NMRI mouse assessed as log reduction in extracellular bacterial cfu in peritoneum at 1 mg/kg, sc administered 2 hrs after infection measured after 4 hrs. Format: functional, organism-based. Also noted: dose 1 mg/kg. Put shortly: as §2
Data set [10] relates to Staphylococcus aureus. Briefly: Antibacterial activity against Staphylococcus aureus E19977 by Etest. Format: functional.
A short description of data set [11]: Cmax in human at 1000 mg, po. Format: ADME, organism-based. As to conditions: in vivo. Also noted: dose 1000 mg, route oral.
For data set [12], the system named is Serum. Briefly: Protein binding in human serum at 1000 mg, po. Format: ADME, organism-based. As to conditions: in vivo.
Data set [13] is described as follows: Half life in human at 1000 mg, po. Format: ADME, organism-based. The note with it: in vivo.
The subject of data set [14] is Homo sapiens. Briefly: Cmax in human at 240 mg, im. As to conditions: in vivo. Also noted: dose 240 mg, route […]. Format: ADME, organism-based.
Data set [15] has as its system Serum. Nature of the data set: Protein binding in human serum at 240 mg, im. Format: ADME, cell-free.
Data set [16] deals with Homo sapiens. Nature of the data set: Half life in human at 240 mg, im. The note with it: in vivo. Format: ADME, organism-based.

In brackets after ≈: the same amount, converted by molar mass. Activity calls are given as the source filed them. No cut-off for these calls is given here.

`CC[C@H]1OC(=O)[C@H](C)[C@@H](O[C@H]2C[C@@](C)(OC)[C@@H](O)[C@H](C)O2)[C@H](C)[C@@H](O[C@@H]2O[C@H](C)C[C@H](N(C)C)[C@H]2O)[C@](C)(O)C[C@@H](C)CN(C)[C@H](C)[C@@H](O)[C@]1(C)O` [AZITHROMYCIN]: in [1], the outcome was Active. For the same compound, the result in [2], in data set [3], in [4], in data set [5], in data set [6] and in data set [7] was inactive. For the same compound, the result in data set [8] and in data set [9] was inactive. In [10], this compound yielded a minimum inhibitory concentration (MIC) of 0.5 µg/mL (≈ 0.668 µM). Moreover, the peak level in data set [11] (Cmax) was 1000 ng/mL. The Activity in data set [12] is given as 50%. Further, in data set [13], the half-life is 10 h.

In data set [14], GENTAMICIN came in with a Cmax of 10000 ng/mL. The compound further showed an Activity in data set [15] of 10%. In addition, the t1/2 in [16] amounted to 2 h.

The record behind these values is ChEMBL document CHEMBL1649157, “Intracellular activity of antibiotics against Staphylococcus aureus in a mouse peritonitis model” (Antimicrob Agents Chemother, 2009).
